Experimental data pooled from the literature.
Lines come from different studies, so protocols differ.
Target: MAP/microtubule affinity-regulating kinase 4 (MARK4, Homo sapiens, UniProt Q96L34)
One construct used (Q96L34 1-752): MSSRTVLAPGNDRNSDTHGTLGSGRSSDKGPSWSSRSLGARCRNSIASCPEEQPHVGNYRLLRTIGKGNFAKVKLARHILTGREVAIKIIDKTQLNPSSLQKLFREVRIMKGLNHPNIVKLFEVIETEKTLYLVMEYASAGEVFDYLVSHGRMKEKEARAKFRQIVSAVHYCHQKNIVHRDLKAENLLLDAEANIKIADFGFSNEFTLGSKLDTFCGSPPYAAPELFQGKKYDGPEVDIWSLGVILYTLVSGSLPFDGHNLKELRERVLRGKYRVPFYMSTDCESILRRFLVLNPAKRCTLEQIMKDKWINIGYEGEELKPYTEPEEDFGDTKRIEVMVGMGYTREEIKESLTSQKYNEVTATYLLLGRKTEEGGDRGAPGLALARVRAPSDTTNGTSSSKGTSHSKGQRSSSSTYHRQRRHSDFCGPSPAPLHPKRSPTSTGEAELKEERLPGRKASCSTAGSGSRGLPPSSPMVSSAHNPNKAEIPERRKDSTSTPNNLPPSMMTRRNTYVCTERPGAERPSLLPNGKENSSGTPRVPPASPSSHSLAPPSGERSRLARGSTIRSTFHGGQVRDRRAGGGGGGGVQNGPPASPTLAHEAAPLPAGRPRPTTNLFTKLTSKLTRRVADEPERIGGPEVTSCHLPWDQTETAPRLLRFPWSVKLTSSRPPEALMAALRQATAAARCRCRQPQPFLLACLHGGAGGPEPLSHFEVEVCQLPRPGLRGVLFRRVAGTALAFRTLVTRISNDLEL

SMILES	assay	conditions	endpoint	result
COc1cc(Nc2ncc(F)c(Nc3ccc4c(n3)NC(=O)C(C)(C)O4)n2)cc(OC)c1OC	binding, competition with immobilised ligand	10 µM	inhibition	99%
CC(C)(C)c1cc(C=C(C#N)C#N)cc(Br)c1O	enzyme activity, inhibitor	0.5 µM	remaining activity	103%
Cn1cc(-c2cc(F)cc(N3CCn4c(cc5c4CCCC5)C3=O)c2CO)cc(Nc2ccc(N3CCN(C4COC4)CC3)cn2)c1=O	enzyme activity, inhibitor	0.1 µM	inhibition	9%
Cc1nn(C)cc1-c1nc2c(N3CCN(Cc4ccc(Cl)cc4)CC3)c(Cl)cnc2[nH]1	binding, competition with immobilised ligand	1 µM	remaining binding	29%
O=c1[nH]c2ccccc2n1C1CCN(Cc2ccc(-c3[nH]c4cc5ncnc5cc4nc3-c3ccccc3)cc2)CC1	cell-free assay	0.5 µM	remaining signal	102%
COc1ncccc1-c1cnn2ccc(N3CCN(C(=O)OC(C)C)CC3)nc12	binding, competition with immobilised ligand	1 µM	remaining binding	100%
Cn1cc(-c2cccc(N3CCc4c(sc5c4CC(C)(C)C5)C3=O)c2CO)cc(Nc2ccncn2)c1=O	enzyme activity, inhibitor	1 µM	inhibition	3%
Cn1cncc1[C@@](O)(COc1ccc(C#N)cc1-c1ccc(OC(F)(F)F)cc1)c1ccc(C#N)cc1	cell-free assay, competition with immobilised ligand	1 µM	remaining binding	100%
Nc1ncc(-c2nc(N3CCOCC3)nc(N3CCOCC3)n2)c(C(F)F)n1	binding, competition with immobilised ligand	10 µM	remaining binding	90%
